Measurements taken from ChEMBL document CHEMBL1140926, “Novel indazole non-nucleoside reverse transcriptase inhibitors using molecular hybridization based on crystallographic overlays” (J Med Chem, 2009).
pIC50: −log10 of the molar value.

How the values were obtained:
[1] = target: Human immunodeficiency virus type 1 reverse transcriptase (Human immunodeficiency virus 1, UniProt Q72547); experiment: Inhibition of RNA-dependent DNA polymerase activity of wild type HIV1 reverse transcriptase
[2] = target: Human immunodeficiency virus type 1 reverse transcriptase (Human immunodeficiency virus 1, UniProt Q72547, K103N); experiment: Inhibition of RNA-dependent DNA polymerase activity of HIV1 reverse transcriptase K103N mutant
[3] = target: Human immunodeficiency virus type 1 reverse transcriptase (Human immunodeficiency virus 1, UniProt Q72547, Y181C); experiment: Inhibition of RNA-dependent DNA polymerase activity of HIV1 reverse transcriptase Y181C mutant
[4] = tested on: Human immunodeficiency virus 1; experiment: Antiviral activity against HIV1 NL4-3 in HeLaP4 reporter cell assessed as virus replication by FluorAceTM beta-galactosidase reporter assay; assay type: functional, organism-based; details: Human immunodeficiency virus 1, NL4-3, HeLaP4
Method in brief: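 Antiviral IC50 reported as the geometric mean of at least three independent experiments, with standard deviation given.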

[5] = Metabolic stability in human liver microsomes assessed as half life; assay type: ADME, Microsome
[6] = Metabolic stability in human hepatocytes assessed as half life; assay type: ADME, cell-based, Liver, Hepatocyte
[7] = Cytotoxicity against human HeLaP4 cells; assay type: cell-based

SMILES	pIC50 [1]	pIC50 [2]	pIC50 [3]	pIC50 [4]	half-life [5]	half-life [6]	CC50 [7]
CCc1n[nH]c2ccc(F)c(Oc3cc(C#N)cc(C#N)c3)c12	7.60	6.74	7.49	8.34	> 2 h	> 6 h	> 100000 nM
Cc1n[nH]c2ccc(F)c(Oc3cc(C#N)cc(C#N)c3)c12	7.30		6.84	7.85	> 2 h	> 6 h	> 100000 nM
Cc1n[nH]c2cccc(Oc3cc(C#N)cc(C#N)c3)c12	6.48						
CCc1n[nH]c2cccc(Oc3cc(C#N)cc(C#N)c3)c12	6.95						
COCc1n[nH]c2cccc(Oc3cc(C#N)cc(C#N)c3)c12	5.78						
Cc1n[nH]c2ccc(Cl)c(Oc3cc(C#N)cc(C#N)c3)c12	6.40						
CNCc1n[nH]c2cccc(Oc3cc(C#N)cc(C#N)c3)c12	< 4.52						
Cc1n[nH]c2c(CO)ccc(Oc3cc(C#N)cc(C#N)c3)c12	7.15	5.90		7.85	> 2 h	0.183 h	> 100000 nM
CC(C)c1nc(COC(N)=O)n(Cc2ccncc2)c1Sc1cc(Cl)cc(Cl)c1 [CAPRAVIRINE]				9.30	0.125 h		
O=C1Nc2ccc(Cl)cc2[C@@](C#CC2CC2)(C(F)(F)F)O1 [EFAVIRENZ]				9.40			
